In ChEMBL document CHEMBL3259728, “Design, synthesis and biological evaluation of some novel substituted quinazolines as antitumor agents” (2014):

How the values were obtained:
Format in all cases: functional
[1] = Growth inhibition of human EKVX cells assessed as cell growth at 10^-4 M after 48 hrs by SRB assay; settings: read-out: Activity
[2] = test system: M14; assay: Growth inhibition of human M14 cells assessed as cell growth at 10^-4 M after 48 hrs by SRB assay; settings: M14, 48 h, read-out: Activity
[3] = Growth inhibition of human MOLT4 cells assessed as cell growth at 10^-8 M after 48 hrs by SRB assay; settings: MOLT-4, 48 h, read-out: Activity
[4] = Growth inhibition of human UACC257 cells assessed as cell growth at 10^-4 M after 48 hrs by SRB assay; settings: UACC-257, 48 h, read-out: Activity
[5] = test system: NCI-H460; assay: Growth inhibition of human NCI-H460 cells assessed as cell growth at 10^-8 M after 48 hrs by SRB assay; settings: NCI-H460, 48 h, read-out: Activity
[6] = test system: SF-268; assay: Growth inhibition of human SF268 cells assessed as cell growth at 10^-8 M after 48 hrs by SRB assay; settings: SF-268, 48 h, read-out: Activity
[7] = Growth inhibition of human HCC2998 cells assessed as cell growth at 10^-6 M after 48 hrs by SRB assay; settings: HCC 2998, 48 h, read-out: Activity
[8] = test system: MCF7; assay: Growth inhibition of human MCF7 cells assessed as cell growth at 10^-5 M after 48 hrs by SRB assay; settings: MCF7, 48 h, read-out: Activity
[9] = Growth inhibition of human OVCAR8 cells assessed as cell growth at 10^-8 M after 48 hrs by SRB assay; settings: OVCAR-8, 48 h, read-out: Activity
[10] = test system: SNB-75; assay: Cytotoxicity against human SNB75 cells after 48 hrs by SRB assay; settings: SNB-75, 48 h
Summary of the method: (§1)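 NCI 60-cell-line panel of human tumour lines from nine cancer types. Continuous 48 h exposure at five 10-fold dilutions from 10^-4 to 10^-8 M, with 5-FU as positive control. SRB protein stain read spectrophotometrically at time zero, untreated control and each concentration. GI50, TGI and LC50 were derived from the [(Ti−Tz)/(C−Tz)]×100 growth relations, and out-of-range values are given as > or < the tested limits.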

[11] = Growth inhibition of human BT549 cells assessed as cell growth at 10^-4 M after 48 hrs by SRB assay; settings: BT-549, 48 h, read-out: Activity
Summary of the method: (§2)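 Five-dose NCI panel protocol. Each dose (10^-4 to 10^-8 M, 10-fold steps) was given as 48 h continuous exposure, and protein was measured by SRB staining. Percentage growth at each level is [(Ti−Tz)/(C−Tz)]×100, where Tz is time-zero absorbance and C is untreated control.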

[12] = test system: A498; assay: Growth inhibition of human A498 cells assessed as cell growth at 10^-8 M after 48 hrs by SRB assay; settings: A498, 48 h, read-out: Activity; summary of the method: as §2
[13] = Cytotoxicity against human EKVX cells after 48 hrs by SRB assay; summary of the method: as §1
[14] = Growth inhibition of human UACC257 cells assessed as cell growth at 10^-6 M after 48 hrs by SRB assay; settings: UACC-257, 48 h, read-out: Activity
[15] = test system: SNB-19; assay: Growth inhibition of human SNB19 cells assessed as cell growth at 10^-8 M after 48 hrs by SRB assay; settings: SNB-19, 48 h, read-out: Activity
[16] = test system: MCF7; assay: Growth inhibition of human MCF7 cells assessed as cell growth at 10^-7 M after 48 hrs by SRB assay; settings: MCF7, 48 h, read-out: Activity
[17] = test system: ACHN; assay: Growth inhibition of human ACHN cells assessed as cell growth at 10^-8 M after 48 hrs by SRB assay; settings: read-out: Activity; summary of the method: as §2
[18] = test system: SK-MEL-5; assay: Growth inhibition of human SK-MEL-5 cells assessed as cell growth at 10^-6 M after 48 hrs by SRB assay; settings: SK-MEL-5, 48 h, read-out: Activity
[19] = test system: MCF7; assay: Growth inhibition of human MCF7 cells assessed as cell growth at 10^-8 M after 48 hrs by SRB assay; settings: MCF7, 48 h, read-out: Activity
[20] = test system: DU-145; assay: Growth inhibition of human DU145 cells assessed as cell growth at 10^-4 M after 48 hrs by SRB assay; settings: DU-145, 48 h, read-out: Activity; summary of the method: as §2
[21] = test system: Malme-3M; assay: Growth inhibition of human MALME-3M cells assessed as cell growth at 10^-8 M after 48 hrs by SRB assay; settings: read-out: Activity
[22] = Growth inhibition of human SF295 cells assessed as cell growth at 10^-8 M after 48 hrs by SRB assay; settings: SF-295, 48 h, read-out: Activity
[23] = test system: A498; assay: Growth inhibition of human A498 cells assessed as cell growth at 10^-4 M after 48 hrs by SRB assay; settings: A498, 48 h, read-out: Activity; summary of the method: as §2
[24] = Growth inhibition of human UACC62 cells assessed as cell growth at 10^-8 M after 48 hrs by SRB assay; settings: UACC-62, 48 h, read-out: Activity
[25] = test system: PC-3; assay: Growth inhibition of human PC3 cells assessed as cell growth at 10^-7 M after 48 hrs by SRB assay; settings: PC-3, 48 h, read-out: Activity
[26] = test system: MDA-MB-231; assay: Growth inhibition of human MDA-MB-231 cells assessed as cell growth at 10^-8 M after 48 hrs by SRB assay; settings: MDA-MB-231, 48 h, read-out: Activity
[27] = Growth inhibition of human OVCAR5 cells assessed as cell growth at 10^-6 M after 48 hrs by SRB assay; settings: OVCAR-5, 48 h, read-out: Activity
[28] = test system: MDA-MB-468; assay: Growth inhibition of human MDA-MB-468 cells assessed as cell growth at 10^-6 M after 48 hrs by SRB assay; settings: MDA-MB-468, 48 h, read-out: Activity
[29] = test system: SNB-19; assay: Cytotoxicity against human SNB19 cells after 48 hrs by SRB assay; settings: SNB-19, 48 h; summary of the method: as §1
[30] = test system: U-251; assay: Growth inhibition of human U251 cells assessed as cell growth at 10^-8 M after 48 hrs by SRB assay; settings: U-251, 48 h, read-out: Activity
[31] = Growth inhibition of human HCC2998 cells assessed as cell growth at 10^-4 M after 48 hrs by SRB assay; settings: HCC 2998, 48 h, read-out: Activity
[32] = Growth inhibition of human NCI-ADR-RES cells assessed as cell growth at 10^-8 M after 48 hrs by SRB assay; settings: read-out: Activity
[33] = read-out: LC50 (the source's name)
[34] = read-out: pLC50 (the source's name) (converted)

Structure (SMILES): Cc1ccc(-c2nc3ccc(Cl)cc3c(=O)n2/N=C/c2ccccc2)cc1
- growth at 100 µM [1]: 11%
- growth at 100 µM [2]: 47%
- growth at 0.01 µM [3]: 103%
- growth at 100 µM [4]: 60%
- growth at 0.01 µM [5]: 100%
- growth at 0.01 µM [6]: 91%
- growth at 1 µM [7]: 96%
- growth at 10 µM [8]: 59%
- growth at 0.01 µM [9]: 101%
- GI50 ([10]; read-out: GI50): 1.39 µM
- CC50 [10, 33]: > 100 µM
- TGI ([10]; read-out: TGI): 4.74 µM
- GI50 ([10]; read-out: pGI50 (converted)): 1.38 µM
- CC50 [10, 34]: > 100 µM
- TGI ([10]; read-out: pTGI (converted)): 4.79 µM
- growth at 100 µM [11]: 72%
- growth at 0.01 µM [12]: 88%
- GI50 ([13]; read-out: GI50): 4.15 µM
- CC50 [13, 33]: > 100 µM
- TGI ([13]; read-out: TGI): > 100 µM
- GI50 ([13]; read-out: pGI50 (converted)): 4.17 µM
- CC50 [13, 34]: > 100 µM
- TGI ([13]; read-out: pTGI): > 100 µM
- growth at 1 µM [14]: 97%
- growth at 0.01 µM [15]: 96%
- growth at 0.1 µM [16]: 90%
- growth at 0.01 µM [17]: 93%
- growth at 1 µM [18]: 77%
- growth at 0.01 µM [19]: 93%
- growth at 100 µM [20]: 49%
- growth at 0.01 µM [21]: 92%
- growth at 0.01 µM [22]: 91%
- growth at 100 µM [23]: 17%
- growth at 0.01 µM [24]: 93%
- growth at 0.1 µM [25]: 90%
- growth at 0.01 µM [26]: 108%
- growth at 1 µM [27]: 90%
- growth at 1 µM [28]: 92%
- GI50 ([29]; read-out: GI50): 5 µM
- CC50 [29, 33]: > 100 µM
- TGI ([29]; read-out: TGI): > 100 µM
- GI50 ([29]; read-out: pGI50 (converted)): 5.01 µM
- CC50 [29, 34]: > 100 µM
- TGI ([29]; read-out: pTGI): > 100 µM
- growth at 0.01 µM [30]: 99%
- growth at 100 µM [31]: 88%
- growth at 0.01 µM [32]: 98%
